{"source": "ChEMBL document CHEMBL3271986", "about": "“Studies on vitamin D (calciferol) and its analogues. 10. Side-chain analogues of 25-hydroxyvitamin D3” (J Med Chem, 1977)", "type_in_all_cases": "functional, organism-based", "key": {"Gallus gallus [1]": {"tested_on": "Gallus gallus", "experiment": "Induction of intestinal [45Ca2+] absorption in rachitic white leghorn cockerel assessed as radioactivity in serum up to 78 nmol, ip treated 24 hrs prior to testing measured at 24 hrs post treatment", "method_in_brief": "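Rachitic White Leghorn cockerels (3 weeks rachitogenic low-calcium diet without vitamin D, zero-calcium diet for the last 3 days). Dosed intraperitoneally in 0.2 ml propanediol-ethanol (3/1) 24 h before assay. Under light ether anaesthesia the duodenum was exposed and given 5 μCi 45Ca2+ plus 4 mg carrier 40Ca2+. After 30 min, decapitation; radioactivity counted in 0.2 ml serum. Mean ± SEM, 8-10 birds.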"}, "Gallus gallus [2]": {"tested_on": "Gallus gallus", "experiment": "Induction of bone calcium mobilization in rachitic white leghorn cockerel assessed as Ca2+ level in serum up to 78 nmol, ip treated 24 hrs prior to testing measured at 24 hrs post treatment by atomic absorption spectrometric analysis", "method_in_brief": "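White Leghorn cockerels reared 3 weeks on a rachitogenic low-calcium diet without vitamin D, then zero-calcium diet for 3 days before assay. Single intraperitoneal dose in 0.2 ml 1,2-propanediol-ethanol (3/1) 24 h before assay; vehicle-only rachitic and vitamin D3 controls. Blood taken after decapitation and allowed to clot. Serum calcium measured by atomic absorption spectrometry on diluted samples. Mean ± SEM, 8-10 birds.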"}, "Gallus gallus [3]": {"tested_on": "Gallus gallus", "experiment": "Induction of intestinal [45Ca2+] absorption in rachitic white leghorn cockerel assessed as radioactivity in serum at 32.5 nmol, ip measured up to 96 hrs relative to control", "method_in_brief": "(§1)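 Rachitic chicks (3 weeks on low-calcium diet lacking vitamin D, then zero-calcium diet for 3 days) were dosed ip in 0.2 ml propanediol-ethanol (3/1); solvent-only -D controls. At assay, 5 µCi 45Ca2+ plus 4 mg 40Ca2+ carrier was placed into the surgically exposed duodenum under light ether anesthesia. Serum radioactivity (0.2 ml) read 30 min later. Mean ± SEM, 8-10 birds.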"}, "Gallus gallus [4]": {"tested_on": "Gallus gallus", "experiment": "Induction of bone calcium mobilization in rachitic white leghorn cockerel assessed as Ca2+ level in serum at 32.5 nmol, ip measured up to 96 hrs by atomic absorption spectrometric analysis relative to control", "method_in_brief": "(§2)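 Cockerels raised 3 weeks on rachitogenic low-calcium diet without vitamin D, then zero-calcium diet for 3 days before assay. Compound given ip in 0.2 ml 1,2-propanediol-ethanol (3/1); -D controls received solvent only, +D controls 6.5 nmol vitamin D3 24 h before assay. Serum Ca2+ measured by atomic absorption spectrometry on diluted serum. Mean ± SEM, 8-10 birds.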"}, "Gallus gallus [5]": {"tested_on": "Gallus gallus", "experiment": "Induction of intestinal [45Ca2+] absorption in rachitic white leghorn cockerel assessed as radioactivity in serum up to 97.5 nmol, ip measured at 24 hrs relative to control", "method_in_brief": "as §1"}, "Gallus gallus [6]": {"tested_on": "Gallus gallus", "experiment": "Induction of bone calcium mobilization in rachitic white leghorn cockerel assessed as Ca2+ level in serum up to 97.5 nmol, ip measured at 24 hrs by atomic absorption spectrometric analysis relative to control", "method_in_brief": "as §2"}, "Gallus gallus [7]": {"tested_on": "Gallus gallus", "experiment": "Induction of intestinal [45Ca2+] absorption in rachitic white leghorn cockerel assessed as radioactivity in serum at 130 nmol, ip measured at 24 hrs", "method_in_brief": "as §1"}, "Gallus gallus [8]": {"tested_on": "Gallus gallus", "experiment": "Induction of bone calcium mobilization in rachitic white leghorn cockerel assessed as Ca2+ level in serum at 130 nmol, ip measured at 24 hrs by atomic absorption spectrometric analysis", "method_in_brief": "as §2"}}, "note": "The source made the active and inactive calls. The rule behind the calls is not given here."}
{"smiles": "C=C1CC[C@H](O)C/C1=C/C=C1\\CCC[C@]2(C)[C@@H]([C@H](C)CCCC(C)C)CC[C@@H]12", "values": [{"measurement": "Activity", "setting": "Gallus gallus [1]", "value": "Active"}, {"measurement": "Activity", "setting": "Gallus gallus [2]", "value": "Active"}]}
{"smiles": "C=C1CC[C@H](O)C/C1=C/C=C1\\CCC[C@]2(C)[C@@H]([C@H](C)CCC(C)(C)O)CC[C@@H]12", "values": [{"measurement": "Activity", "setting": "Gallus gallus [3]", "value": "inactive"}, {"measurement": "Activity", "setting": "Gallus gallus [4]", "value": "inactive"}, {"measurement": "Activity", "setting": "Gallus gallus [5]", "value": "inactive"}, {"measurement": "Activity", "setting": "Gallus gallus [6]", "value": "inactive"}]}
{"smiles": "C=C1CC[C@H](O)C/C1=C/C=C1\\CCC[C@]2(C)[C@@H]([C@H](C)CC(C)(C)O)CC[C@@H]12", "values": [{"measurement": "Activity", "setting": "Gallus gallus [3]", "value": "inactive"}, {"measurement": "Activity", "setting": "Gallus gallus [4]", "value": "inactive"}, {"measurement": "Activity", "setting": "Gallus gallus [5]", "value": "inactive"}, {"measurement": "Activity", "setting": "Gallus gallus [6]", "value": "inactive"}]}
{"smiles": "C=C1CC[C@H](O)C/C1=C/C=C1\\CCC[C@]2(C)[C@@H]([C@H](C)C(C)(C)O)CC[C@@H]12", "values": [{"measurement": "Activity", "setting": "Gallus gallus [3]", "value": "inactive"}, {"measurement": "Activity", "setting": "Gallus gallus [4]", "value": "inactive"}, {"measurement": "Activity", "setting": "Gallus gallus [5]", "value": "inactive"}, {"measurement": "Activity", "setting": "Gallus gallus [6]", "value": "inactive"}]}
{"smiles": "C=C1CC[C@H](O)C/C1=C/C=C1\\CCC[C@]2(C)[C@@H]([C@H](C)CCCCC(C)(C)O)CC[C@@H]12", "values": [{"measurement": "Activity", "setting": "Gallus gallus [7]", "value": "Active"}, {"measurement": "Activity", "setting": "Gallus gallus [8]", "value": "Active"}, {"measurement": "Activity", "setting": "Gallus gallus [1]", "value": "Active"}, {"measurement": "Activity", "setting": "Gallus gallus [2]", "value": "Active"}]}
{"smiles": "C=C1CC[C@H](O)C/C1=C/C=C1\\CCC[C@]2(C)[C@@H](C(C)(C)O)CC[C@@H]12", "values": [{"measurement": "Activity", "setting": "Gallus gallus [3]", "value": "inactive"}, {"measurement": "Activity", "setting": "Gallus gallus [4]", "value": "inactive"}, {"measurement": "Activity", "setting": "Gallus gallus [5]", "value": "inactive"}, {"measurement": "Activity", "setting": "Gallus gallus [6]", "value": "inactive"}]}
